In BindingDB's records for doi:10.1021/jm00111a027 (Merck Sharp & Dohme Research Laboratories, 1991):
Non-standard residues stand in square brackets, D forms with d. Residues, ends and D or L forms follow the SMILES beside them. *: point of attachment. NH(2-Me-nonan-4R-yl) = CCCCC[C@H](CC(C)C)N*; NHCH(iBu)2 = CC(C)CC(CC(C)C)N*; X1 = CC(C)CCOC[C@H](CC(C)C)N*; X11 = CCCCC[C@@H](CC(C)C)N*; Leu(ol) = CC(C)C[C@H](N)CO; X4 = CCCCCC[C@H](CC(C)C)N*; X12 = CCCC[C@H](CC(C)C)N*; X8 = CCCC[C@@H](CC(C)C)N*; X9 = CCC[C@@H](CC(C)C)N*; X3 = COC[C@H](CC(C)C)N*; X6 = CCC[C@H](CC(C)C)N*; Piv = CC(C)(C)C(=O)*; X2 = CCCCC(CCCC)N*; X7 = CCCC(CCC)N*

What was measured:
[1] = Compound was evaluated for mitogenic inhibition against Swiss 3T3 murine fibroblast cells.
[2] = target: Gastrin-releasing peptide receptor (Mus musculus, UniProt P21729); assay: Compound was evaluated for mitogenic inhibition against Swiss 3T3 murine fibroblast cells.
Method in brief: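 Swiss 3T3 monolayers grown to confluence, then serum-starved in serum-free DMEM for 48 h. Antagonist added together with 3 nM N-acetyl-GRP-20-27 amide and 23 nM [3H]thymidine. After a further 48 h, cells detached with trypsin/5 mM EDTA and filter-harvested; [3H]thymidine uptake measured. IC50 is the mean of at least two independent experiments.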

[3] = Compound was evaluated for mitogenic inhibition against Swiss 3T3 murine fibroblast cells.; remark: listed apart in the source

Sequence of Gastrin-releasing peptide receptor (P21729 whole entry): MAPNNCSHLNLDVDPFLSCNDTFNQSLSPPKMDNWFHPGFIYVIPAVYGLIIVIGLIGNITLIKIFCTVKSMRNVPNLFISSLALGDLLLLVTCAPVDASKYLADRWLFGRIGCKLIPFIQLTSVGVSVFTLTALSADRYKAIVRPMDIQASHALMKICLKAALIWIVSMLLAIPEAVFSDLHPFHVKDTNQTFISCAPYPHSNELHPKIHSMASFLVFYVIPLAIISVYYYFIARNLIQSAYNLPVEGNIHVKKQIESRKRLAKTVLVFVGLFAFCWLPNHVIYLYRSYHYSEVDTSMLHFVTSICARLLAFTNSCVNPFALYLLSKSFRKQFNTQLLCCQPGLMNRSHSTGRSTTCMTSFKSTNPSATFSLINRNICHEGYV

Structure (SMILES): CCC[C@@H](CC(C)C)NC(=O)[C@H](Cc1cnc[nH]1)NC(=O)CNC(=O)[C@@H](NC(=O)[C@H](C)NC(=O)[C@H](Cc1c[nH]c2ccccc12)NC(=O)[C@H](Cc1cnc[nH]1)NC(C)=O)C(C)C [2-{2-[2-[2-Acetylamino-3-(3H-imidazol-4-yl)-propionylamino]-3-(1H-indol-3-yl)-propionylamino]-propionylamino}-N-{[2-(3H-imidazol-4-yl)-1-(3-methyl-1-propyl-butylcarbamoyl)-ethylcarbamoyl]-methyl}-3-methyl-butyramide] (Ac-HWAVGH-X9)
- IC50 [1]: 35 nM

Structure (SMILES): CC(=O)N[C@@H](Cc1c[nH]cn1)C(=O)N[C@@H](Cc1c[nH]c2ccccc12)C(=O)N[C@@H](C)C(=O)N[C@H](C(=O)NCC(=O)N[C@@H](Cc1c[nH]cn1)C(=O)N[C@H](COCCC(C)C)CC(C)C)C(C)C [2-{2-[2-[2-Acetylamino-3-(3H-imidazol-4-yl)-propionylamino]-3-(1H-indol-3-yl)-propionylamino]-propionylamino}-N-({2-(3H-imidazol-4-yl)-1-[3-methyl-1-(3-methyl-butoxymethyl)-butylcarbamoyl]-ethylcarbamoyl}-methyl)-3-methyl-butyramide] (Ac-HWAVGH-X1)
- IC50 [2]: 32 nM

Structure (SMILES): CCCC[C@H](CC(C)C)NC(=O)[C@H](Cc1cnc[nH]1)NC(=O)CNC(=O)[C@@H](NC(=O)[C@H](C)NC(=O)[C@H](Cc1c[nH]c2ccccc12)NC(=O)[C@H](Cc1cnc[nH]1)NC(C)=O)C(C)C [2-{2-[2-[2-Acetylamino-3-(3H-imidazol-4-yl)-propionylamino]-3-(1H-indol-3-yl)-propionylamino]-propionylamino}-N-{[2-(3H-imidazol-4-yl)-1-(1-isobutyl-pentylcarbamoyl)-ethylcarbamoyl]-methyl}-3-methyl-butyramide] (Ac-HWAVGH-X12)
- IC50 [3]: 3 nM

Structure (SMILES): CCOC(=O)[C@H](CC(C)C)NC(=O)[C@H](Cc1c[nH]cn1)NC(=O)CNC(=O)[C@@H](NC(=O)[C@H](C)NC(=O)[C@H](Cc1c[nH]c2ccccc12)NC(=O)[C@H](Cc1c[nH]cn1)NC(C)=O)C(C)C [2-[2-[2-(2-{2-[2-[2-Acetylamino-3-(3H-imidazol-4-yl)-propionylamino]-3-(1H-indol-3-yl)-propionylamino]-propionylamino}-3-methyl-butyrylamino)-acetylamino]-3-(3H-imidazol-4-yl)-propionylamino]-4-methyl-pentanoic acid ethyl ester] (Ac-HWAVGHL-OEt)
- IC50 [1]: 20 nM

Structure (SMILES): CC(=O)N[C@@H](Cc1c[nH]cn1)C(=O)N[C@@H](Cc1c[nH]c2ccccc12)C(=O)N[C@@H](C)C(=O)N[C@H](C(=O)NCC(=O)N[C@@H](Cc1c[nH]cn1)C(=O)N[C@H](CO)CC(C)C)C(C)C [2-{2-[2-[2-Acetylamino-3-(3H-imidazol-4-yl)-propionylamino]-3-(1H-indol-3-yl)-propionylamino]-propionylamino}-N-{[1-(1-hydroxymethyl-3-methyl-butylcarbamoyl)-2-(3H-imidazol-4-yl)-ethylcarbamoyl]-methyl}-3-methyl-butyramide] (Ac-HWAVGH[Leu(ol)])
- IC50 [1]: 300 nM

Structure (SMILES): CC(=O)N[C@@H](Cc1cnc[nH]1)C(=O)N[C@@H](Cc1c[nH]c2ccccc12)C(=O)N[C@@H](C)C(=O)N[C@H](C(=O)NCC(=O)N[C@@H](Cc1cnc[nH]1)C(=O)NC(CC(C)C)CC(C)C)C(C)C [2-{2-[2-[2-Acetylamino-3-(3H-imidazol-4-yl)-propionylamino]-3-(1H-indol-3-yl)-propionylamino]-propionylamino}-N-{[2-(3H-imidazol-4-yl)-1-(1-isobutyl-3-methyl-butylcarbamoyl)-ethylcarbamoyl]-methyl}-3-methyl-butyramide] (Ac-HWAVGH-{NHCH(iBu)2})
- IC50 [3]: 8 nM

Structure (SMILES): CCCCC[C@@H](CC(C)C)NC(=O)[C@H](Cc1cnc[nH]1)NC(=O)CNC(=O)[C@@H](NC(=O)[C@H](C)NC(=O)[C@H](Cc1c[nH]c2ccccc12)NC(=O)[C@H](Cc1cnc[nH]1)NC(C)=O)C(C)C [2-{2-[2-[2-Acetylamino-3-(3H-imidazol-4-yl)-propionylamino]-3-(1H-indol-3-yl)-propionylamino]-propionylamino}-N-{[2-(3H-imidazol-4-yl)-1-(1-isobutyl-hexylcarbamoyl)-ethylcarbamoyl]-methyl}-3-methyl-butyramide] (Ac-HWAVGH-X11)
- IC50 [1]: 22 nM

Structure (SMILES): CCOC[C@H](CC(C)C)NC(=O)[C@H](Cc1c[nH]cn1)NC(=O)[C@H](C)NC(=O)[C@@H](NC(=O)[C@H](C)NC(=O)[C@H](Cc1c[nH]c2ccccc12)NC(=O)[C@H](Cc1c[nH]cn1)NC(C)=O)C(C)C [2-{2-[2-[2-Acetylamino-3-(3H-imidazol-4-yl)-propionylamino]-3-(1H-indol-3-yl)-propionylamino]-propionylamino}-N-{1-[1-(1-ethoxymethyl-3-methyl-butylcarbamoyl)-2-(3H-imidazol-4-yl)-ethylcarbamoyl]-ethyl}-3-methyl-butyramide]
- IC50 [1]: > 300 nM

Structure (SMILES): CCC[C@H](CC(C)C)NC(=O)[C@H](Cc1cnc[nH]1)NC(=O)CNC(=O)[C@@H](NC(=O)[C@H](C)NC(=O)[C@H](Cc1c[nH]c2ccccc12)NC(=O)[C@H](Cc1cnc[nH]1)NC(C)=O)C(C)C [2-{2-[2-[2-Acetylamino-3-(3H-imidazol-4-yl)-propionylamino]-3-(1H-indol-3-yl)-propionylamino]-propionylamino}-N-{[2-(3H-imidazol-4-yl)-1-(3-methyl-1-propyl-butylcarbamoyl)-ethylcarbamoyl]-methyl}-3-methyl-butyramide] (Ac-HWAVGH-X6)
- IC50 [1]: 10 nM

Structure (SMILES): CCCCC[C@H](CC(C)C)NC(=O)[C@H](Cc1cnc[nH]1)NC(=O)CNC(=O)[C@@H](NC(=O)[C@H](C)NC(=O)[C@H](Cc1c[nH]c2ccccc12)NC(=O)[C@H](Cc1cnc[nH]1)NC(=O)C(C)(C)C)C(C)C [2-{2-[2-[2-(2,2-Dimethyl-propionylamino)-3-(3H-imidazol-4-yl)-propionylamino]-3-(1H-indol-3-yl)-propionylamino]-propionylamino}-N-{[2-(3H-imidazol-4-yl)-1-(1-isobutyl-hexylcarbamoyl)-ethylcarbamoyl]-methyl}-3-methyl-butyramide] (Piv-HWAVGH-{NH(2-Me-nonan-4R-yl)})
- IC50 [1]: 0.6 nM

Structure (SMILES): CCCCC(CCCC)NC(=O)[C@H](Cc1cnc[nH]1)NC(=O)CNC(=O)[C@@H](NC(=O)[C@H](C)NC(=O)[C@H](Cc1c[nH]c2ccccc12)NC(=O)[C@H](Cc1cnc[nH]1)NC(C)=O)C(C)C [2-{2-[2-[2-Acetylamino-3-(3H-imidazol-4-yl)-propionylamino]-3-(1H-indol-3-yl)-propionylamino]-propionylamino}-N-{[1-(1-butyl-pentylcarbamoyl)-2-(3H-imidazol-4-yl)-ethylcarbamoyl]-methyl}-3-methyl-butyramide] (Ac-HWAVGH-X2)
- IC50 [3]: 11 nM

Structure (SMILES): COC[C@H](CC(C)C)NC(=O)[C@H](Cc1c[nH]cn1)NC(=O)CNC(=O)[C@@H](NC(=O)[C@H](C)NC(=O)[C@H](Cc1c[nH]c2ccccc12)NC(=O)[C@H](Cc1c[nH]cn1)NC(C)=O)C(C)C [2-{2-[2-[2-Acetylamino-3-(3H-imidazol-4-yl)-propionylamino]-3-(1H-indol-3-yl)-propionylamino]-propionylamino}-N-{[2-(3H-imidazol-4-yl)-1-(1-methoxymethyl-3-methyl-butylcarbamoyl)-ethylcarbamoyl]-methyl}-3-methyl-butyramide] (Ac-HWAVGH-X3)
- IC50 [1]: 91 nM

Structure (SMILES): CCCC[C@@H](CC(C)C)NC(=O)[C@H](Cc1c[nH]cn1)NC(=O)CNC(=O)[C@@H](NC(=O)[C@H](C)NC(=O)[C@H](Cc1c[nH]c2ccccc12)NC(=O)[C@H](Cc1c[nH]cn1)NC(C)=O)C(C)C [2-{2-[2-[2-Acetylamino-3-(3H-imidazol-4-yl)-propionylamino]-3-(1H-indol-3-yl)-propionylamino]-propionylamino}-N-{[2-(3H-imidazol-4-yl)-1-(1-isobutyl-pentylcarbamoyl)-ethylcarbamoyl]-methyl}-3-methyl-butyramide] (Ac-HWAVGH-X8)
- IC50 [1]: 6 nM

Structure (SMILES): CCCCC[C@H](CC(C)C)NC(=O)[C@H](Cc1cnc[nH]1)NC(=O)CNC(=O)[C@@H](NC(=O)[C@H](C)NC(=O)[C@H](Cc1c[nH]c2ccccc12)NC(=O)[C@H](Cc1cnc[nH]1)NC(C)=O)C(C)C [2-{2-[2-[2-Acetylamino-3-(3H-imidazol-4-yl)-propionylamino]-3-(1H-indol-3-yl)-propionylamino]-propionylamino}-N-{[2-(3H-imidazol-4-yl)-1-(1-isobutyl-hexylcarbamoyl)-ethylcarbamoyl]-methyl}-3-methyl-butyramide] (Ac-HWAVGH-{NH(2-Me-nonan-4R-yl)})
- IC50 [1]: 4 nM

Structure (SMILES): CCCCCC[C@H](CC(C)C)NC(=O)[C@H](Cc1cnc[nH]1)NC(=O)CNC(=O)[C@@H](NC(=O)[C@H](C)NC(=O)[C@H](Cc1c[nH]c2ccccc12)NC(=O)[C@H](Cc1cnc[nH]1)NC(C)=O)C(C)C [2-{2-[2-[2-Acetylamino-3-(3H-imidazol-4-yl)-propionylamino]-3-(1H-indol-3-yl)-propionylamino]-propionylamino}-N-{[2-(3H-imidazol-4-yl)-1-(1-isobutyl-heptylcarbamoyl)-ethylcarbamoyl]-methyl}-3-methyl-butyramide] (Ac-HWAVGH-X4)
- IC50 [1]: 7 nM

Structure (SMILES): CCCC(CCC)NC(=O)[C@H](Cc1cnc[nH]1)NC(=O)CNC(=O)[C@@H](NC(=O)[C@H](C)NC(=O)[C@H](Cc1c[nH]c2ccccc12)NC(=O)[C@H](Cc1cnc[nH]1)NC(C)=O)C(C)C [2-{2-[2-[2-Acetylamino-3-(3H-imidazol-4-yl)-propionylamino]-3-(1H-indol-3-yl)-propionylamino]-propionylamino}-N-{[2-(3H-imidazol-4-yl)-1-(1-propyl-butylcarbamoyl)-ethylcarbamoyl]-methyl}-3-methyl-butyramide] (Ac-HWAVGH-X7)
- IC50 [1]: 80 nM
